These results are taken from ChEMBL document CHEMBL1126160, “Synthesis and structure-activity relationships of 7-diazabicycloalkylquinolones, including danofloxacin, a new quinolone antibacterial agent for veterinary medicine” (J Med Chem, 1992).

In brackets after ≈: the same amount, converted by molar mass.

In data set [1] the test system is Actinobacillus pleuropneumoniae. The data set is described as follows: Compound was evaluated for minimum effective dose against Actinobacillus pleuropneumonia peroral dose administration. The format is functional. To be noted: po, read-out: MED. The method in brief: (§1)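 Calf and swine respiratory disease models. Calves received acetic acid intratracheally on the day before and on day 0, then an endotracheal challenge with P. haemolytica B280PA, about 5 × 10^8 cfu/mL. They were dosed im with a 2.5% or 5% solution in sterile water on days 0 and 1 (SID × 2). Pigs weighing 8.5–12.5 kg were challenged intranasally with A. pleuropneumoniae B316HM, 10^9 cfu/mL. They were dosed once within 1 h, either im (1% or 2.5% solution) or by gavage (0.5% solution). MED was the lowest dose giving significant reduction of lung pathology.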

Data set [2] has the same test system. The data set is described as follows: In vitro antibacterial activity against anaerobically grown Actinobacillus pleuropneumoniae ([…]). Type of data set: functional. The method in brief: (§2)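 Agar dilution MICs. Anaerobic strains were tested on tryptose agar with 5% bovine blood and incubated 48 h at 39 °C in an anaerobe chamber under N2/CO2/H2 (80:10:10).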

The test system of the next data set is Trueperella pyogenes. The data set is described as follows: In vitro antibacterial activity against anaerobically grown Actinomyces pyogenes (14D002). The format is functional. The method in brief: as §2
The subject of another data set is Phocaeicola vulgatus. The data set is described as follows: In vitro antibacterial activity against anaerobically grown Bacteroides vulgatus (78D029). The format is functional. Summed up:
as §2

Data set [3] relates to Bordetella bronchiseptica. The data set is described as follows: In vitro antibacterial activity against aerobically grown Bordetella bronchiseptica (73A009). The format is functional. The method in brief: (§3)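 Agar dilution MICs. Aerobic strains were tested on brain heart infusion agar and incubated aerobically at 37 °C for 18–20 h.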
Data set [4] deals with Escherichia coli. The data set is described as follows: In vivo protective dose was evaluated against Escherichia coli (51A266) in mouse(sc). The format is functional. To be noted: read-out: PD50. Summed up: (§4)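 Female CF-1 mice (15 g), groups of 10, challenged ip with 0.5 mL bacterial suspension (P. multocida 59A006 or E. coli 51A266 at 3.0 × 10^8 cfu/mL; S. choleraesuis 58B010 at 8.5 × 10^2 cfu/mL). Drug given sc or po at 30 min, 4 h and 24 h after challenge; survival recorded at 96 h; PD50 by probit analysis.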

Data set [5] has as its system Escherichia coli. The data set is described as follows: In vitro antibacterial activity against aerobically grown Escherichia coli (51A538). The format is functional. The method in brief: as §3
The subject of data set [6] is Escherichia coli. The data set is described as follows: Escherichia coli DNA cleavage endpoint value which is the minimum amount required (in micro g/mL) to induce detectable cleavage of supercoiled pBR322 substrate to linear form (gyrase). Particulars: read-out: MIC. The format is functional. The method in brief: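 DNA gyrase A and B subunits were purified from E. coli overproducers. About 2 units of holoenzyme were incubated with pBR322 in Tris-HCl pH 7.5 containing MgCl2, spermidine, DTT, 0.2 mM ATP, BSA and tRNA. Drug was added as 2-fold serial dilutions, and reactions ran for 60 min at 25 °C. Reactions were stopped with SDS and proteinase K, then run on agarose and stained with ethidium. The endpoint was the lowest concentration giving detectable linear DNA.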

The test system of data set [7] is Mannheimia haemolytica. The data set is described as follows: Compound was evaluated for minimum against Pasteurella haemolytica intramuscular dose administration. Type of data set: functional. Particulars: im, read-out: MED. Summed up: as §1
The nature of data set [8]: In vitro antibacterial activity against Aerobically grown Pasteurella haemolytica (59B018). To be noted: Mannheimia haemolytica. Type of data set: functional. The method in brief: as §3
In data set [9] the test system is Pasteurella multocida. The data set is described as follows: In vitro antibacterial activity against aerobically grown Pasteurella multocida (59A006). Type of data set: functional. Summed up:
as §3

Data set [10] concerns Pasteurella multocida. The data set is described as follows: In vivo protective dose was evaluated Pasteurella multocida (59A006) in mouse(po). Type of data set: functional. To be noted: read-out: PD50. The method in brief: as §4
For data set [11], the system named is Pasteurella multocida. The data set is described as follows: In vivo protective dose was evaluated Pasteurella multocida (59A006) in mouse(sc). Type of data set: functional. Particulars: read-out: PD50. The method in brief: as §4
Data set [12] deals with Salmonella enterica. The data set is described as follows: In vitro antibacterial activity against aerobically grown Salmonella choleraesuis (58B015). The format is functional.
The test system of data set [13] is Staphylococcus aureus. The data set is described as follows: In vitro antibacterial activity against aerobically grown Staphylococcus aureus (54B004). The format is functional. The method in brief:
as §3

The nature of data set [14]: In vitro evaluation for antibacterial activity against anaerobically grown Treponema hyodysenteriae (94A007). Particulars: Brachyspira hyodysenteriae. Type of data set: functional.
Another data set relates to Clostridium perfringens. The data set is described as follows: microbe, parasite or virus in culture. Type of data set: functional.
Data set [15] has as its system Actinobacillus pleuropneumoniae. The data set is described as follows: Compound was evaluated for minimum against Actinobacillus pleuropneumoniae intramuscular dose administration. Particulars: im, read-out: MED.
Data set [16] deals with Pasteurella multocida. The data set is described as follows: In vitro antibacterial activity against Aerobically grown Pasteurella multocida (59A006). Type of data set: functional. Summed up: as §3
Data set [17] deals with Pasteurella multocida. The data set is described as follows: In vivo protective dose was evaluated against Pasteurella multocida (59A006) in mouse(sc). Type of data set: functional. To be noted: read-out: PD50. The method in brief: as §4
Data set [18] relates to Salmonella enterica. The data set is described as follows: In vitro antibacterial activity against Aerobically grown Salmonella choleraesuis (58B015). The format is functional.
For data set [19], the system named is Bordetella bronchiseptica. The data set is described as follows: In vitro antibacterial activity against Aerobically grown Bordetella bronchiseptica (73A009). Type of data set: functional. Summed up:
as §3

Data set [20] has as its system Escherichia coli. The data set is described as follows: In vitro antibacterial activity against Aerobically grown Escherichia coli (51A538). Type of data set: functional. Summed up: as §3
Data set [21] has as its system Staphylococcus aureus. The data set is described as follows: In vitro antibacterial activity against Aerobically grown Staphylococcus aureus (54B004). The format is functional. Summed up: as §3
Data set [22] has as its system Actinobacillus pleuropneumoniae. The data set is described as follows: Compound was evaluated for minimum effective dose against Actinobacillus pleuropneumonia, peroral dose administration. Type of data set: functional. To be noted: po, read-out: MED. The method in brief:
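Cross-bred swine, 8.5–12.5 kg; intranasal challenge with A. pleuropneumoniae strain B316HM, grown overnight on enriched BHI agar at 37 °C in 5–10% CO2 and standardized by OD to 10^9 cfu/mL, three 1-mL increments per nostril. Single treatment (SID × 1): im 1% or 2.5% solution in sterile water into ham within 1 h of challenge, or oral gavage of 0.5% solution in sterile water.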

Data set [23] is described as follows: compound was evaluated for aqueous solubility at pH 7.2. Type of data set: physicochemical. To be noted: buffer. Summed up: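 Excess solid (~5 mg) shaken in 3 mL 0.05 M phosphate buffer pH 7.2 at 23 ± 1 °C in duplicate vials up to 3 days, pH readjusted to 7.2 after each sampling; filtered (0.45 nylon) samples analysed by HPLC.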
In data set [24] the test system is Escherichia coli. The data set is described as follows: In vivo protective dose was evaluated against Escherichia coli (51A266) in mouse(po). The format is functional. To be noted: read-out: PD50. Summed up:
as §4

Data set [25] relates to Mannheimia haemolytica. The data set is described as follows: Compound was evaluated for minimum effective dose against Pasteurella haemolytica, intramuscular dose administration. Type of data set: functional. Particulars: im, read-out: MED. The method in brief: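 Calves acid-treated intratracheally with 0.6 mL 8% acetic acid at 24 h and 4 h before endotracheal challenge with 50 mL P. haemolytica B280PA (~5 × 10^8 cfu/mL). im dosing of 2.5% or 5% solution in sterile water, day 0 and day 1 (SID × 2). Clinical signs and temperature recorded days 0–5; lungs scored and cultured. MED = lowest dose giving significant (65%) reduction of lung pathology.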

Data set [26] concerns Pasteurella multocida. The data set is described as follows: In vivo protective dose was evaluated against Pasteurella multocida (59A006) in mouse(po). Type of data set: functional. To be noted: read-out: PD50. Summed up: as §4
Data set [27] concerns Actinobacillus pleuropneumoniae. The data set is described as follows: Compound was evaluated for minimum effective dose against Actinobacillus pleuropneumonia, intramuscular dose administration. Particulars: im, read-out: MED.

In the case of `CCn1cc(C(=O)O)c(=O)c2cc(F)c(N3C[C@H]4CC[C@@H](C3)N4C)cc21`, the minimal effective dose in [1] was found to be 5 mg/kg; in the data set on Mannheimia haemolytica [7], 1.2 mg/kg; in data set [15] it was 0.6 mg/kg. For the same compound, the MIC in data set [2] was 0.78 µg/mL (≈ 2.17 µM); against Trueperella pyogenes, greater than 3.13 µg/mL; in the data set on Phocaeicola vulgatus, greater than 3.13 µg/mL; in data set [3], greater than 1.56 µg/mL; against Escherichia coli [5] it was 0.78 µg/mL (≈ 2.17 µM); in data set [8], 0.39 µg/mL (≈ 1.09 µM). The MIC stood at 0.2 µg/mL (≈ 0.556 µM) with Pasteurella multocida [9]; 0.78 µg/mL (≈ 2.17 µM) with Salmonella enterica [12]; 0.2 µg/mL (≈ 0.556 µM) in the data set on Staphylococcus aureus [13]; 3.13 µg/mL (≈ 8.71 µM) in data set [14]; 0.39 µg/mL (≈ 1.09 µM) against Clostridium perfringens. Also, the figures for the ED50 with Escherichia coli [4], in the data set with Pasteurella multocida [10] and in the data set on Pasteurella multocida [11] were 2.23 mg/kg, 2.21 mg/kg and 1.31 mg/kg, respectively. In addition, in the data set on Escherichia coli [6], the minimum concentration inducing gyrase-mediated DNA cleavage stood at 3.12 µg/mL.
For the compound `CCn1cc(C(=O)O)c(=O)c2cc(F)c(N3C[C@@H]4C[C@H]3CN4C)cc21`, the MIC in data set [2] is 0.78 µg/mL (≈ 2.26 µM); with Trueperella pyogenes it was greater than 3.13 µg/mL; against Phocaeicola vulgatus, greater than 3.13 µg/mL; in data set [3], 1.56 µg/mL (≈ 4.52 µM); against Escherichia coli [5], 0.2 µg/mL (≈ 0.579 µM); in data set [8] it was 0.39 µg/mL (≈ 1.13 µM). The MIC in the data set with Pasteurella multocida [16] amounted to 0.1 µg/mL (≈ 0.29 µM); with Salmonella enterica [18], 0.39 µg/mL (≈ 1.13 µM); against Staphylococcus aureus [13], 0.39 µg/mL (≈ 1.13 µM); in data set [14], 1.56 µg/mL (≈ 4.52 µM); against Clostridium perfringens, 0.2 µg/mL (≈ 0.579 µM). Also, the results for the ED50 with Escherichia coli [4] and in the data set on Pasteurella multocida [17] were 1.45 mg/kg and 1.35 mg/kg, respectively. Moreover, in the data set with Escherichia coli [6], the minimum concentration inducing gyrase-mediated DNA cleavage stood at 3.12 µg/mL.
Turning to `CN1C[C@@H]2C[C@H]1CN2c1c(F)cc2c(=O)c(C(=O)O)cn(-c3ccc(F)cc3)c2c1Cl`, the MIC in data set [2] was 0.78 µg/mL (≈ 1.75 µM); with Trueperella pyogenes, greater than 3.13 µg/mL; with Phocaeicola vulgatus it was greater than 3.13 µg/mL; in [19], greater than 1.56 µg/mL; against Escherichia coli [20], 0.78 µg/mL (≈ 1.75 µM); in data set [8] it was 0.78 µg/mL (≈ 1.75 µM). Besides, the MIC against Pasteurella multocida [16] is 0.05 µg/mL (≈ 0.112 µM); in the data set on Salmonella enterica [18], 1.56 µg/mL (≈ 3.5 µM); with Staphylococcus aureus [21], 0.78 µg/mL (≈ 1.75 µM); in data set [14], greater than 3.13 µg/mL; against Clostridium perfringens, 0.78 µg/mL (≈ 1.75 µM). In addition, the minimum concentration inducing gyrase-mediated DNA cleavage with Escherichia coli [6] was 1.56 µg/mL.
By solubility is commonly meant the concentration that dissolves in the medium under given conditions. Read a low solubility as a poorly soluble substance. Take `CCn1cc(C(=O)O)c(=O)c2cc(F)c(N3CCN4CCC3CC4)cc21` [BINFLOXACIN]: the minimal effective dose came to 2.5 mg/kg in data set [22], 0.3 mg/kg with Mannheimia haemolytica [25] and 0.3 mg/kg in data set [27]. Besides, the MIC in [2] was 0.05 µg/mL (≈ 0.139 µM); with Trueperella pyogenes, 3.13 µg/mL (≈ 8.71 µM); in the data set with Phocaeicola vulgatus, greater than 3.13 µg/mL; in [3], 1.56 µg/mL (≈ 4.34 µM); in the data set with Escherichia coli [5] it was 0.2 µg/mL (≈ 0.556 µM); in data set [8] it was 0.1 µg/mL (≈ 0.278 µM). Besides, the MIC against Pasteurella multocida [9] is 0.05 µg/mL (≈ 0.139 µM); against Salmonella enterica [12], 0.2 µg/mL (≈ 0.556 µM); in the data set on Staphylococcus aureus [13], 0.39 µg/mL (≈ 1.09 µM); in data set [14], 1.56 µg/mL (≈ 4.34 µM); against Clostridium perfringens, 0.1 µg/mL (≈ 0.278 µM). This compound yielded a solubility in [23] of 49 µg/mL (≈ 136 µM). In addition, the ED50 in the data set on Escherichia coli [24] was 10.2 mg/kg; in the data set on Escherichia coli [4], 1.1 mg/kg; in the data set with Pasteurella multocida [26], 1.9 mg/kg; with Pasteurella multocida [17], 0.63 mg/kg. The minimum concentration inducing gyrase-mediated DNA cleavage in the data set on Escherichia coli [6] was 1.56 µg/mL.
